Series [1] has as its system Candida albicans. The experiment in a line: Fungicidal activity against Candida albicans SC5314 assessed as concentration required to less than 0.1% survival of organism after 2 hrs. The following applies: SC5314, 2 h. The format is functional. In short, it runs like this:
(§1)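 C. albicans SC5314 or C. glabrata BG2 exposed to compounds. Cells then washed and plated on YPD (1% yeast extract, 2% peptone, 2% glucose) for CFU counts. MFC = minimal concentration leaving <0.1% survival relative to DMSO control.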

Another series relates to Nakaseomyces glabratus. The experiment in a line: Fungal activity against Candida glabrata BG2 assessed as concentration required to less than 0.1% survival of organism after 2 hrs. The format is functional. The following applies: BG2, 2 h. In short, it runs like this: as §1
Series [2] in a line: Toxicity in glp-4delta sek-1 delta double mutant Caenorhabditis elegans model assessed as survival at 50 uM after 11 days relative to day 0. The format is organism-based. The following applies: in vivo. In short, it runs like this: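 glp-4Δsek-1Δ C. elegans grown on NGM/OP50 E. coli plates to L4 and washed in M9 buffer (with cholesterol and kanamycin). 40–50 worms per well in 1 mL M9 with compound at 50 μM or DMSO (0.5%) control. Survival counted daily, relative to day 0. Mean ±SEM of duplicates; experiments run at least twice.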

Series [3] concerns Candida albicans. The experiment in a line: Fungicidal activity against Candida albicans SC5314-infected Caenorhabditis elegans L4 larvae model assessed as survival of worms at 60 uM after 5 days relative to day 0. The format is functional. In outline: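 C. elegans L4 larvae fed 4 h on YPD agar lawns of C. albicans SC5314 (overnight culture spread, 16 h at 37 °C). Worms washed in M9 buffer and incubated with compound at 60 μM or DMSO control. Living worms counted daily; % survival relative to day 0. Mean ±SEM of duplicates; experiments run at least twice.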

In series [4] the test system is Candida albicans. The experiment in a line: Fungicidal activity against Candida albicans SC5314 assessed as biofilm eradication after 24 hrs. Format: functional.
Series [5] is described as follows: Antimicrobial activity against mixed Candida albicans SC5314/Staphylococcus epidermidis assessed as biofilm eradication after 24 hrs. The format is functional. In outline: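 Mixed biofilm of C. albicans SC5314 and S. epidermidis (50/50). Overnight cultures suspended in 1/20 TSB at OD590 0.5 and mixed. 24 h adhesion, planktonic cells removed, then 48 h growth in fresh 1/20 TSB. Mature biofilms exposed 24 h to compound in PBS. Biomass read by crystal violet staining. BEC50 = concentration eradicating 50% of biofilm.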

By MFC is commonly meant the lowest tested concentration that kills the fungus rather than only halting it.

Each structure is given as a SMILES string. ≈ marks a conversion by molar mass, not a printed value. Bounds are passed on as bounds.

With `Nc1ccc(SCc2ccc(Cl)cc2)cc1`, the minimal fungicidal concentration (MFC) with Candida albicans [1] and in the series with Nakaseomyces glabratus was > 100 µM in each case.
Consider `Nc1ccccc1SCc1ccc(Cl)cc1`, for which the MFC with Candida albicans [1] and with Nakaseomyces glabratus was > 100 µM throughout.
For `Clc1ccc(CSc2ccccc2N=C(NC2CCCCC2)NC2CCCCC2)cc1`, the minimal fungicidal concentration (MFC) with Candida albicans [1] was > 100 µM; with Nakaseomyces glabratus, 50 µM (≈ 22.8 µg/mL).
For the compound `Clc1ccc(CSc2cccc(N=C(NC3CCCCC3)NC3CCCCC3)c2)cc1`, the MFC in the series with Candida albicans [1] and with Nakaseomyces glabratus was 5 µM (≈ 2.28 µg/mL) throughout. Besides, the survival at 264 h, 50 µM in series [2] is 19%. For the same compound, the survival at 60 µM in the series on Candida albicans [3] was determined as 18.5%.
`N=C(N)Nc1ccc(SCc2cc(Br)cc(Br)c2)cc1`: the MFC in the series with Candida albicans [1] and in the series on Nakaseomyces glabratus was 50 µM (≈ 20.8 µg/mL) each time.
With `Brc1cc(Br)cc(CSc2ccccc2N=C(NC2CCCCC2)NC2CCCCC2)c1`, the figures for the minimal fungicidal concentration (MFC) in the series on Candida albicans [1] and with Nakaseomyces glabratus were 5 µM (≈ 2.9 µg/mL) and 50 µM (≈ 29 µg/mL), respectively.
For `OC(Cn1cncn1)(Cn1cncn1)c1ccc(F)cc1F` [FLUCONAZOLE], the MFC in the series on Candida albicans [1] and with Nakaseomyces glabratus was > 100 µM in each case. In addition, the BBC50 (in the series with Candida albicans [4]; in series [5]) was >240 µM each time.
For `N=C(N)NC(=N)Nc1ccc(SCc2ccc(Cl)cc2)cc1`, the minimal fungicidal concentration (MFC) in the series on Candida albicans [1] and with Nakaseomyces glabratus was 50 µM (≈ 16.7 µg/mL) each time.
On to `Brc1cc(Br)cc(CSc2ccc(N=C(NC3CCCCC3)NC3CCCCC3)cc2)c1`, for which the MFC in the series on Candida albicans [1] and in the series with Nakaseomyces glabratus was 5 µM (≈ 2.9 µg/mL) in each case. Besides, the survival at 264 h, 50 µM in series [2] was determined as 51%. Also, the survival at 60 µM in the series on Candida albicans [3] worked out at 49%.
Turning to `N=C(N)NC(=N)Nc1cccc(SCc2ccc(Cl)cc2)c1`, the MFC in the series on Candida albicans [1] and in the series on Nakaseomyces glabratus was 50 µM (≈ 16.7 µg/mL) throughout.
For the compound `N=C(N)Nc1cccc(SCc2ccc(Cl)cc2)c1`, the MFC in the series on Candida albicans [1] and with Nakaseomyces glabratus was 100 µM (≈ 29.2 µg/mL) in each case.
For `Clc1ccc(CSc2ccc(N=C(NC3CCCCC3)NC3CCCCC3)cc2)cc1`, the minimum fungicidal concentration (MFC) with Candida albicans [1] and with Nakaseomyces glabratus was > 100 µM throughout.
With `N=C(N)Nc1cccc(SCc2cc(Br)cc(Br)c2)c1`, the MFC with Candida albicans [1] and in the series on Nakaseomyces glabratus was 50 µM (≈ 20.8 µg/mL) in each case.
In the case of `Cl.N=C(N)NC(=N)Nc1cccc(SCc2cc(Br)cc(Br)c2)c1`, the MFC in the series with Candida albicans [1] came to 5 µM; in the series on Nakaseomyces glabratus, 10 µM. Moreover, the BBC50 in series [5] was found to be 55 µM. In series [2], the survival at 264 h, 50 µM is 5%. In addition, the survival at 60 µM in the series on Candida albicans [3] came to 15.4%.
For `N=C(N)NC(=N)Nc1ccc(SCc2cc(Br)cc(Br)c2)cc1`, the MFC in the series with Candida albicans [1] and in the series with Nakaseomyces glabratus was > 100 µM in each case.
For `N=C(N)Nc1ccccc1SCc1cc(Br)cc(Br)c1`, the MFC in the series with Candida albicans [1] and with Nakaseomyces glabratus was 50 µM (≈ 20.8 µg/mL) each time.
With `Nc1ccccc1SCc1cc(Br)cc(Br)c1`, the MFC in the series with Candida albicans [1] and with Nakaseomyces glabratus was > 100 µM each time.
Turning to `N=C(N)Nc1ccc(SCc2ccc(Cl)cc2)cc1`, the MFC in the series with Candida albicans [1] and with Nakaseomyces glabratus was 50 µM (≈ 14.6 µg/mL) each time.
With `N=C(N)Nc1ccccc1SCc1ccc(Cl)cc1`, the minimum fungicidal concentration (MFC) in the series on Candida albicans [1] and in the series on Nakaseomyces glabratus was > 100 µM in each case.
For `Nc1ccc(SCc2cc(Br)cc(Br)c2)cc1`, the minimum fungicidal concentration (MFC) in the series with Candida albicans [1] and with Nakaseomyces glabratus was > 100 µM each time.
As to `Brc1cc(Br)cc(CSc2cccc(N=C(NC3CCCCC3)NC3CCCCC3)c2)c1`, the MFC with Candida albicans [1] and in the series with Nakaseomyces glabratus was 5 µM (≈ 2.9 µg/mL) throughout. Further, in series [2], the survival at 264 h, 50 µM was 33%. Further, in the series with Candida albicans [3], the survival at 60 µM was 55.5%.

(Values after ChEMBL document CHEMBL1777798, “Novel fungicidal benzylsulfanyl-phenylguanidines” (Bioorg Med Chem Lett, 2011).)
